SMILES strings stand for the structures. Active and inactive are the calls of the source. No cut-off for these calls is given here. Where only a bound is given, the exact number is not on record here.

From ChEMBL document CHEMBL1275400, “Design, synthesis, and DNA-binding of N-alkyl(anilino)quinazoline derivatives” (J Med Chem, 2010) come the findings set out here.

One experiment concerns MCF7. The experiment in a line: Antiproliferative activity against human MCF7 cells after 72 hrs by MTS assay. Conditions: MCF7, 72 h. It counts as functional, cell-based. For orientation: Formazan colour is commonly taken as a measure of viable cells.
The subject of experiment [1] is Nucleic Acid. Nature of the experiment: Binding affinity to DNA assessed as inhibition of cleavage of DNA substrate by densitometric analysis. Type of experiment: nucleic-acid assay.
Experiment [2] deals with T1, DNA topoisomerase 1 (Homo sapiens) (UniProt P11387).
T1 sequence (whole entry): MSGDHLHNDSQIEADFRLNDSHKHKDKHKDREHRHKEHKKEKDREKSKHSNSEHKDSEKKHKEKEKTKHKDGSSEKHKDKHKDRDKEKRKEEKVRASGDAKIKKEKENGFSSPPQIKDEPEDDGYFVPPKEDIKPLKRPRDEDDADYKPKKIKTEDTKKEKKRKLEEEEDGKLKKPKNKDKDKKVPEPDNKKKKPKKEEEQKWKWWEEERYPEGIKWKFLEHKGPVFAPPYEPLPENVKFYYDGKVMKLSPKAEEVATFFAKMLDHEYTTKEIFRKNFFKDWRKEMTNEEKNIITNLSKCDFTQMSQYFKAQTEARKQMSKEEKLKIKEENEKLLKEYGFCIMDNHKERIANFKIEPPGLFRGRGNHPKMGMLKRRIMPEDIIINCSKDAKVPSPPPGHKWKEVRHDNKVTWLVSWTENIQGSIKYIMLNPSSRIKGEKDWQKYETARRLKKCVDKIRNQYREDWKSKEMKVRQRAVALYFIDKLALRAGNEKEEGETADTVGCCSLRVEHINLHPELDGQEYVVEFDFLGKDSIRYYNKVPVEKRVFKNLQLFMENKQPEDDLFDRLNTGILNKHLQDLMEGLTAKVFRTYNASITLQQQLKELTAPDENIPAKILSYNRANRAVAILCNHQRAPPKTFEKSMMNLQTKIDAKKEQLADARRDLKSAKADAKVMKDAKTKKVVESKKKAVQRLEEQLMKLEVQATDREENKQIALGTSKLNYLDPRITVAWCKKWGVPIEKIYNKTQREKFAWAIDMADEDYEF
Nature of the experiment: Inhibition of human recombinant topoisomerase 1-mediated supercoiled pUC19 DNA relaxation up to 100 uM […] by agarose gel electrophoresis analysis. Conditions: in the assay text read “45 mins” for “2 hrs”. In outline: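 Supercoiled pUC19 (130 ng) is incubated with 4 units of recombinant human topoisomerase I for 45 min at 37 °C. The relaxation buffer is 50 mM Tris pH 7.8, 50 mM KCl, 10 mM MgCl2, 1 mM DTT and 1 mM EDTA, with graded drug. Reactions are stopped with 0.25% SDS and 250 μg/mL proteinase K. Samples are run on 1% agarose for 2 h at 120 V and stained with ethidium bromide.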

Experiment [3] relates to Nucleic Acid. The experiment in a line: Binding affinity to poly(dA-dT)2 in BPE buffer assessed as change in melting temperature at drug/DNA base pair ratio 1. It counts as nucleic-acid assay. In outline: (§1)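 Melting curves are read at 260 nm in BPE buffer, pH 7.1 (6 mM Na2HPO4, 2 mM NaH2PO4, 1 mM EDTA), in Peltier-heated 10 mm quartz cuvettes. Temperature rises from 20 to 100 °C at 1 °C/min and is monitored with a platinum probe. Tm is taken as the midpoint of the hyperchromic transition.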

A further experiment concerns HT-29. Nature of the experiment: Antiproliferative activity against human HT-29 cells after 72 hrs by MTS assay. It counts as functional, cell-based. The settings on record: HT-29, 72 h.
Experiment [4] concerns Calf thymus DNA. Nature of the experiment: Binding affinity to calf thymus DNA in BPE buffer at drug/DNA base pair ratio up to 10 by UV spectroscopic analysis. Type of experiment: nucleic-acid assay. Conditions: Bos taurus. Put shortly: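 Absorption spectra are recorded in BPE buffer, pH 7.1, at a constant drug concentration of 20 μM. Aliquots of concentrated calf thymus DNA are added to cover a range of DNA-phosphate/drug ratios.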

Experiment [5] relates to Calf thymus DNA. The experiment in a line: Binding affinity to calf thymus DNA by fluorescence titration assay. It counts as nucleic-acid assay, Bos taurus. In outline: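 Intrinsic drug fluorescence is measured at room temperature with excitation at 360 nm and emission scanned over 380–520 nm. Drug is held at 10 μM with DNA at 0.01–1 mM, each sample prepared separately. The apparent KD is obtained by nonlinear least-squares fitting to KD = [ligand][DNA]/[ligand-DNA].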

In a further experiment the test system is PC-3. Nature of the experiment: Antiproliferative activity against human PC3 cells after 72 hrs by MTS assay. It counts as functional, cell-based. The settings on record: PC-3, 72 h.
Experiment [6] relates to Nucleic Acid. Nature of the experiment: Binding affinity to DNA assessed as inhibition of cleavage of DNA substrate up to 100 uM by Dnase1 footprinting assay. Type of experiment: nucleic-acid assay. In outline:
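DNase I is then added to a final concentration of about 0.01 unit/mL. Digestion runs 3 min and is stopped by freeze-drying. Protected sites are localized on the gel.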

The test system of experiment [7] is Calf thymus DNA. Nature of the experiment: Binding affinity to calf thymus DNA in BPE buffer assessed as change in melting temperature at drug/DNA base pair ratio 1. It counts as nucleic-acid assay. Conditions: Bos taurus. In outline:
as §1

Experiment [8] has as its system Calf thymus DNA. The experiment in a line: Binding affinity to calf thymus DNA at drug/DNA base pair ratio up to 4 by circular dichroism analysis. Type of experiment: nucleic-acid assay. Conditions: Bos taurus. In outline: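 CD spectra are recorded in 1 mM sodium cacodylate buffer, pH 7.0, in 10 mm quartz cuvettes, averaging four scans. A 50 μM drug solution is diluted stepwise with 5 mM DNA. Alternatively, the drug–DNA complex at high P/D is diluted with pure ligand solution to reach the desired drug/DNA ratio.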
In general terms: CD spectra are sensitive to the conformation of chiral molecules.

Take `CCN(CC)CCN(c1ccc(C)c(Br)c1)c1ncnc2cc(OC)c(OC)cc12`: the IC50 (usually the concentration that inhibits the measured activity by half) with MCF7 was 6.8 µM; in the experiment on HT-29, 5.6 µM; in the experiment on PC-3, over 10 µM. Further, the outcome in the experiment on Nucleic Acid [1], with Calf thymus DNA [4], in the experiment with Nucleic Acid [6] and with Calf thymus DNA [8] was Active. Also, the inhibition result in experiment [2] is “inactive”. For the same compound, the ΔTm (usually the shift of the melting midpoint relative to a reference) stood at 24.1 °C in the experiment on Nucleic Acid [3] and 14 °C in the experiment on Calf thymus DNA [7]. Moreover, binding in the experiment with Calf thymus DNA [5] was put at a Kd of 40.2 µM.

Regarding `COc1cc2ncnc(N(C)c3ccc(C)c(Br)c3)c2cc1OC`, the results for the IC50 with MCF7, in the experiment on HT-29 and in the experiment with PC-3 were 9.9 µM, 6.3 µM and 9.5 µM, respectively. The result in the experiment with Nucleic Acid [1], with Calf thymus DNA [4], in the experiment with Nucleic Acid [6] and in the experiment on Calf thymus DNA [8] was Active. Besides, the inhibition entry in [2] was “inactive”. Besides, the ΔTm in the experiment with Nucleic Acid [3] is 15 °C; in the experiment on Calf thymus DNA [7], 8.4 °C. Further, the Kd (as a rule, the equilibrium constant for the complex coming apart) in the experiment on Calf thymus DNA [5] is 326 µM.
